From ChEMBL document CHEMBL1781920, “Synthesis and antimicrobial activity of some new 4-hetarylpyrazole and furo[2,3-c]pyrazole derivatives” (2011)
≈ marks a conversion by molar mass, not a printed value.

Test system: Botrytis fabae
Test: Antifungal activity against Botrytis fabae ATCC 14862 at 1 mg/ml after 48 hrs by agar-diffusion method
Assay type: functional
Conditions: ATCC 14862, 48 h, read-out: IZ
Method in brief: (§1)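 Fungi were seeded at 10⁴ CFU/mL onto nutrient agar plates. Filter-paper disks carried compound dissolved in DMF at 1 mg/mL, two disks per plate, in triplicate, with a DMF-only control. After 48 h incubation at 37 °C, the average diameter of the growth-inhibition zone was read in mm.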

Structure (SMILES) | zone of inhibition at 1000 µg/mL [mm]
Cc1nn(-c2ccccc2)c2c1/C(=N/c1ccccn1)CO2 | 20
Cc1[nH]n(-c2ccccc2)c(=O)c1C(=O)CN1CCOCC1 | 19
Cc1[nH]n(-c2ccccc2)c(=O)c1-c1cc2c(=O)oc3ccccc3c2o1 | 37
C[C@@H]1C[C@@H]([C@H](O)CC2CC(=O)NC(=O)C2)C(=O)[C@@H](C)C1 [CYCLOHEXIMIDE] | 42

Test system: Bacillus subtilis
Test: Antibacterial activity against Bacillus subtilis ATCC 6633 after 24 hrs by serial dilution method relative to chloramphenicol
Assay type: functional
Conditions: not given

Structure (SMILES) | Activity [%]
Cc1[nH]n(-c2ccccc2)c(=O)c1-c1cc2c(=O)oc3ccccc3c2o1 | 25

Test system: Botrytis fabae
Test: Antifungal activity against Botrytis fabae ATCC 14862 after 48 hrs by serial dilution method
Assay type: functional
Conditions: ATCC 14862, 48 h
Method in brief: (§2)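 MICs were measured by microdilution in Sabouraud liquid medium, for compounds with disk zones >14 mm. DMF stocks were serially diluted twofold across 500–3.125. Sealed plates were incubated at 37 °C for 48 h in a humid chamber. The lowest concentration with no visible turbidity was recorded as the MIC.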

MIC [µg/mL] | Structure (SMILES)
50 (≈ 172 µM) | Cc1nn(-c2ccccc2)c2c1/C(=N/c1ccccn1)CO2
50 (≈ 166 µM) | Cc1[nH]n(-c2ccccc2)c(=O)c1C(=O)CN1CCOCC1
6.25 (≈ 17.4 µM) | Cc1[nH]n(-c2ccccc2)c(=O)c1-c1cc2c(=O)oc3ccccc3c2o1

Structure (SMILES) | MIC [µg/mL]
C[C@@H]1C[C@@H]([C@H](O)CC2CC(=O)NC(=O)C2)C(=O)[C@@H](C)C1 [CYCLOHEXIMIDE] | 3.12 (≈ 11.1 µM)

Test system: Bacillus subtilis
Test: Antibacterial activity against Bacillus subtilis ATCC 6633 at 1 mg/ml after 24 hrs by agar-diffusion method
Assay type: functional
Conditions: ATCC 6633, 24 h, read-out: IZ
Method in brief: (§3)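 Agar disk diffusion on nutrient agar seeded with about 10⁶ CFU/mL of the test bacterium. Filter-paper disks were impregnated with compound in DMF at 1 mg/mL, two disks per plate, in triplicate. DMF alone served as control. Plates were incubated at 37 °C for 24 h, and the mean inhibition-zone diameter was recorded in mm.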

Structure (SMILES) | zone of inhibition at 1000 µg/mL [mm]
Cc1nn(-c2ccccc2)c2c1/C(=N/c1ccccn1)CO2 | 26
Cc1[nH]n(-c2ccccc2)c(=O)c1C(=O)CN1CCOCC1 | 32
Cc1[nH]n(-c2ccccc2)c(=O)c1-c1cc2c(=O)oc3ccccc3c2o1 | 33

Test system: Bacillus subtilis
Test: Antibacterial activity against Bacillus subtilis ATCC 6633 after 24 hrs by serial dilution method
Assay type: functional
Conditions: ATCC 6633, 24 h
Method in brief: (§4)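 Broth microdilution in Mueller–Hinton broth, run only for compounds giving zones >14 mm in the disk test. DMF stocks were diluted twofold from 500 to 3.125, and about 10⁶ CFU/mL bacteria were added per well. Sealed plates were kept at 37 °C for 24 h in a humid chamber. MIC was taken as the lowest concentration without visible turbidity.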

MIC [µg/mL] | Structure (SMILES)
25 (≈ 86.1 µM) | Cc1nn(-c2ccccc2)c2c1/C(=N/c1ccccn1)CO2
12.5 (≈ 41.5 µM) | Cc1[nH]n(-c2ccccc2)c(=O)c1C(=O)CN1CCOCC1
12.5 (≈ 34.9 µM) | Cc1[nH]n(-c2ccccc2)c(=O)c1-c1cc2c(=O)oc3ccccc3c2o1

Test system: Bacillus thuringiensis
Test: Antibacterial activity against Bacillus thuringiensis ATCC 6051 after 24 hrs by serial dilution method
Assay type: functional
Conditions: ATCC 6051, 24 h
Method in brief: as §4

MIC [µg/mL] | Structure (SMILES)
25 (≈ 86.1 µM) | Cc1nn(-c2ccccc2)c2c1/C(=N/c1ccccn1)CO2
6.25 (≈ 20.7 µM) | Cc1[nH]n(-c2ccccc2)c(=O)c1C(=O)CN1CCOCC1
100 (≈ 279 µM) | Cc1[nH]n(-c2ccccc2)c(=O)c1-c1cc2c(=O)oc3ccccc3c2o1

Test system: Escherichia coli
Test: Antibacterial activity against Escherichia coli ATCC 14169 at 1 mg/ml after 24 hrs by agar-diffusion method
Assay type: functional
Conditions: ATCC 14169, 24 h, read-out: IZ
Method in brief: as §3

Structure (SMILES) | zone of inhibition at 1000 µg/mL [mm]
Cc1nn(-c2ccccc2)c2c1/C(=N/c1ccccn1)CO2 | 38
Cc1[nH]n(-c2ccccc2)c(=O)c1C(=O)CN1CCOCC1 | 16
Cc1[nH]n(-c2ccccc2)c(=O)c1-c1cc2c(=O)oc3ccccc3c2o1 | 15

Test system: Pseudomonas aeruginosa
Test: Antibacterial activity against Pseudomonas aeruginosa ATCC 27853 at 1 mg/ml after 24 hrs by agar-diffusion method
Assay type: functional
Conditions: ATCC 27853, 24 h, read-out: IZ
Method in brief: as §3

Structure (SMILES) | zone of inhibition at 1000 µg/mL [mm]
Cc1nn(-c2ccccc2)c2c1/C(=N/c1ccccn1)CO2 | 15
Cc1[nH]n(-c2ccccc2)c(=O)c1C(=O)CN1CCOCC1 | 20
Cc1[nH]n(-c2ccccc2)c(=O)c1-c1cc2c(=O)oc3ccccc3c2o1 | 38

Test system: Escherichia coli
Test: Antibacterial activity against Escherichia coli ATCC 14169 after 24 hrs by serial dilution method
Assay type: functional
Conditions: ATCC 14169, 24 h
Method in brief: as §4

MIC [µg/mL] | Structure (SMILES)
6.25 (≈ 21.5 µM) | Cc1nn(-c2ccccc2)c2c1/C(=N/c1ccccn1)CO2
100 (≈ 332 µM) | Cc1[nH]n(-c2ccccc2)c(=O)c1C(=O)CN1CCOCC1
6.25 (≈ 17.4 µM) | Cc1[nH]n(-c2ccccc2)c(=O)c1-c1cc2c(=O)oc3ccccc3c2o1

Test system: Bacillus subtilis
Test: Antibacterial activity against Bacillus subtilis ATCC 6633 after 24 hrs by serial dilution method relative to cephalothin
Assay type: functional
Conditions: not given

Structure (SMILES) | Activity [%]
Cc1[nH]n(-c2ccccc2)c(=O)c1-c1cc2c(=O)oc3ccccc3c2o1 | 50

Test system: Fusarium oxysporum
Test: Antifungal activity against Fusarium oxysporum ATCC 16417 after 48 hrs by serial dilution method
Assay type: functional
Conditions: ATCC 16417, 48 h
Method in brief: as §2

MIC [µg/mL] | Structure (SMILES)
100 (≈ 344 µM) | Cc1nn(-c2ccccc2)c2c1/C(=N/c1ccccn1)CO2
50 (≈ 166 µM) | Cc1[nH]n(-c2ccccc2)c(=O)c1C(=O)CN1CCOCC1
6.25 (≈ 17.4 µM) | Cc1[nH]n(-c2ccccc2)c(=O)c1-c1cc2c(=O)oc3ccccc3c2o1

Structure (SMILES) | MIC [µg/mL]
C[C@@H]1C[C@@H]([C@H](O)CC2CC(=O)NC(=O)C2)C(=O)[C@@H](C)C1 [CYCLOHEXIMIDE] | 3.12 (≈ 11.1 µM)

Test system: Fusarium oxysporum
Test: Antifungal activity against Fusarium oxysporum ATCC 16417 at 1 mg/ml after 48 hrs by agar-diffusion method
Assay type: functional
Conditions: ATCC 16417, 48 h, read-out: IZ
Method in brief: as §1

Structure (SMILES) | zone of inhibition at 1000 µg/mL [mm]
Cc1nn(-c2ccccc2)c2c1/C(=N/c1ccccn1)CO2 | 16
Cc1[nH]n(-c2ccccc2)c(=O)c1C(=O)CN1CCOCC1 | 19
Cc1[nH]n(-c2ccccc2)c(=O)c1-c1cc2c(=O)oc3ccccc3c2o1 | 37
C[C@@H]1C[C@@H]([C@H](O)CC2CC(=O)NC(=O)C2)C(=O)[C@@H](C)C1 [CYCLOHEXIMIDE] | 43

Test system: Bacillus thuringiensis
Test: Antibacterial activity against Bacillus thuringiensis ATCC 6051 at 1 mg/ml after 24 hrs by agar-diffusion method
Assay type: functional
Conditions: ATCC 6051, 24 h, read-out: IZ
Method in brief: as §3

Structure (SMILES) | zone of inhibition at 1000 µg/mL [mm]
Cc1nn(-c2ccccc2)c2c1/C(=N/c1ccccn1)CO2 | 25
Cc1[nH]n(-c2ccccc2)c(=O)c1C(=O)CN1CCOCC1 | 38
Cc1[nH]n(-c2ccccc2)c(=O)c1-c1cc2c(=O)oc3ccccc3c2o1 | 15

Test system: Pseudomonas aeruginosa
Test: Antibacterial activity against Pseudomonas aeruginosa ATCC 27853 after 24 hrs by serial dilution method
Assay type: functional
Conditions: ATCC 27853, 24 h
Method in brief: as §4

MIC [µg/mL] | Structure (SMILES)
6.25 (≈ 21.5 µM) | Cc1nn(-c2ccccc2)c2c1/C(=N/c1ccccn1)CO2
50 (≈ 166 µM) | Cc1[nH]n(-c2ccccc2)c(=O)c1C(=O)CN1CCOCC1
6.25 (≈ 17.4 µM) | Cc1[nH]n(-c2ccccc2)c(=O)c1-c1cc2c(=O)oc3ccccc3c2o1
